Test results taken from ChEMBL document CHEMBL1806465, “Synthesis and biological evaluation of 4-nitro-substituted 1,3-diaryltriazenes as a novel class of potent antitumor agents” (Eur J Med Chem, 2011).
pIC50: −log10 of the molar value. Converted amounts (≈) assume the structure as drawn. The source made the active and inactive calls. The calls are words filed in the database; no cut-off is given here.

Columns and labels:
[1] = tested on: HeLa; assay: Cytotoxicity against human HeLa cells after 72 hrs by MTT assay; format: functional, cell-based
[2] = Solubility of the compound in DMSO; format: physicochemical
[3] = Stability of the compound in DMSO after 26.25 hrs by LC/MS/MS analysis in presence of 10% FBS; format: physicochemical; conditions: cattle; for Stability: 26.25 h; for remaining at 26.25 h: DMSO with 10% FBS, read-out: Stability
[4] = tested on: Nucleic Acid; assay: Binding affinity to calf thymus DNA assessed as change in melting temperature at compound to DNA ratio of 0.3; format: nucleic-acid assay; conditions: Bos taurus
Summary of the method: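 ct-DNA sonicated, filtered, in Na-cacodylate buffer pH 7, I = 0.05 mol dm-3, 2 x 10^-5 mol dm-3 (as phosphate, ε260 = 6600); compound/DNA ratio 0.3. Absorbance at 260 nm followed versus temperature, compound absorbance subtracted, curves normalized. Tm taken from first-derivative maximum, confirmed by tangent method; ΔTm = Tm(complex) − Tm(free DNA), mean of ≥2 runs, error ±0.5 °C.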

[5] = Solubility of the compound in water; format: physicochemical; conditions: buffer
[6] = tested on: L1210; assay: Cytotoxicity against mouse L1210 cells at 32 uM; format: functional

| solubility [2] | SMILES | pIC50 [1] | further results |
| --- | --- | --- | --- |
|  | O=C(c1ccc(C(F)(F)F)cc1)N(/N=N/c1ccc([N+](=O)[O-])cc1C(F)(F)F)c1ccc([N+](=O)[O-])cc1C(F)(F)F | 6.16 |  |
| 40.3 µM (≈ 25 µg/mL) | COc1cc(/C=C/C(=O)N(/N=N/c2cc(C(F)(F)F)ccc2Cl)c2cc(C(F)(F)F)ccc2Cl)ccc1OC(C)=O |  | Activity [1]: inactive |
| 37.3 µM (≈ 12.5 µg/mL) | Clc1ccc(Cl)c(/N=N/Nc2cc(Cl)ccc2Cl)c1 |  | Activity [1]: inactive |
|  | O=C(c1ccc(F)cc1)N(/N=N/c1ccc([N+](=O)[O-])cc1Br)c1ccc([N+](=O)[O-])cc1Br | 6.24 |  |
|  | O=[N+]([O-])c1ccc(/N=N/Nc2ccc([N+](=O)[O-])cc2Cl)c(Cl)c1 | 5.52 | Stability [3]: Stable; Activity [4]: inactive; solubility [5]: Insoluble |
|  | O=[N+]([O-])c1ccc(/N=N/Nc2ccc([N+](=O)[O-])cc2)cc1 |  | Activity [1]: inactive |
|  | O=C(c1ccccc1)N(/N=N/c1ccc([N+](=O)[O-])cc1Br)c1ccc([N+](=O)[O-])cc1Br | 5.82 |  |
|  | CC(=O)N(/N=N/c1ccc([N+](=O)[O-])cc1)c1ccc([N+](=O)[O-])cc1 | 4.20 |  |
|  | CC(=O)N(/N=N/c1ccc(Cl)c(C(F)(F)F)c1)c1ccc(Cl)c(C(F)(F)F)c1 | 4.30 |  |
|  | O=C(c1ccccc1)N(/N=N/c1ccc([N+](=O)[O-])cc1Cl)c1ccc([N+](=O)[O-])cc1Cl | 6.23 | remaining at 26.25 h [3]: 9% |
|  | O=C(c1ccc(F)cc1)N(/N=N/c1ccc([N+](=O)[O-])cc1C(F)(F)F)c1ccc([N+](=O)[O-])cc1C(F)(F)F | 6.00 |  |
|  | O=C(c1ccccc1C(F)(F)F)N(/N=N/c1ccc([N+](=O)[O-])cc1Br)c1ccc([N+](=O)[O-])cc1Br | 4.87 |  |
|  | CC(=O)Oc1ccc(/C=C/C(=O)N(/N=N/c2ccc(Cl)c(C(F)(F)F)c2)c2ccc(Cl)c(C(F)(F)F)c2)cc1OC(C)=O | 4.37 |  |
|  | CC(=O)NCC(=O)O.N=C(N)c1ccc(/N=N/Nc2ccc(C(=N)N)cc2)cc1 [DIMINAZEN ACETURATE] | 3.74 | Activity [6]: 50% |
|  | O=C(c1ccccc1C(F)(F)F)N(/N=N/c1ccc([N+](=O)[O-])cc1C(F)(F)F)c1ccc([N+](=O)[O-])cc1C(F)(F)F | 5.27 |  |
|  | O=C(c1ccccc1F)N(/N=N/c1ccc([N+](=O)[O-])cc1Br)c1ccc([N+](=O)[O-])cc1Br | 5.92 |  |
|  | O=C(c1ccccc1F)N(/N=N/c1ccc([N+](=O)[O-])cc1Cl)c1ccc([N+](=O)[O-])cc1Cl | 5.63 |  |
|  | O=C(c1cccc(F)c1)N(/N=N/c1ccc([N+](=O)[O-])cc1C(F)(F)F)c1ccc([N+](=O)[O-])cc1C(F)(F)F | 6.06 |  |
|  | O=[N+]([O-])c1ccc(/N=N/Nc2ccc([N+](=O)[O-])cc2Br)c(Br)c1 | 6.03 | solubility [5]: Insoluble |
|  | O=C(CCl)N(/N=N/c1ccc([N+](=O)[O-])cc1C(F)(F)F)c1ccc([N+](=O)[O-])cc1C(F)(F)F | 6.10 |  |
|  | O=C(c1cccc(F)c1)N(/N=N/c1ccc([N+](=O)[O-])cc1Cl)c1ccc([N+](=O)[O-])cc1Cl | 5.60 |  |
|  | O=C(c1cccc(C(F)(F)F)c1)N(/N=N/c1ccc([N+](=O)[O-])cc1Cl)c1ccc([N+](=O)[O-])cc1Cl | 5.93 |  |
| 24.1 µM (≈ 14.3 µg/mL) | COc1cc(/C=C/C(=O)N(/N=N/c2cc(C(F)(F)F)ccc2Cl)c2cc(C(F)(F)F)ccc2Cl)cc(OC)c1 |  | Activity [1]: inactive |
|  | O=C(c1cccc(C(F)(F)F)c1)N(/N=N/c1ccc([N+](=O)[O-])cc1Br)c1ccc([N+](=O)[O-])cc1Br | 5.95 |  |
|  | CC(=O)N(/N=N/c1ccc([N+](=O)[O-])cc1C(F)(F)F)c1ccc([N+](=O)[O-])cc1C(F)(F)F |  | remaining at 26.25 h [3]: 51% |

| solubility [2] | SMILES | pIC50 [1] | further results |
| --- | --- | --- | --- |
| 186 µM (≈ 50 µg/mL) | Fc1ccc(/N=N/Nc2ccc(F)cc2F)c(F)c1 |  | Activity [1]: inactive |
| 16.8 µM (≈ 10.4 µg/mL) | COc1cc(/C=C/C(=O)N(/N=N/c2ccc(Cl)c(C(F)(F)F)c2)c2ccc(Cl)c(C(F)(F)F)c2)ccc1OC(C)=O |  | Activity [1]: inactive |
|  | O=C(c1ccc(C(F)(F)F)cc1)N(/N=N/c1ccc([N+](=O)[O-])cc1Cl)c1ccc([N+](=O)[O-])cc1Cl | 5.97 |  |
|  | O=C(c1ccccc1)N(/N=N/c1ccc([N+](=O)[O-])cc1C(F)(F)F)c1ccc([N+](=O)[O-])cc1C(F)(F)F | 6.22 | remaining at 26.25 h [3]: 63% |
| 214 µM (≈ 50 µg/mL) | Fc1cccc(/N=N/Nc2cccc(F)c2)c1 |  | Activity [1]: inactive |
| 182 µM (≈ 50 µg/mL) | CC(=O)N(/N=N/c1cccc(F)c1)c1cccc(F)c1 |  | Activity [1]: inactive |
|  | O=C(c1ccccc1C(F)(F)F)N(/N=N/c1ccc([N+](=O)[O-])cc1Cl)c1ccc([N+](=O)[O-])cc1Cl | 4.98 |  |
|  | O=C(Cc1ccccc1)N(/N=N/c1ccc([N+](=O)[O-])cc1Cl)c1ccc([N+](=O)[O-])cc1Cl | 6.28 |  |
| 84.4 µM (≈ 50 µg/mL) | COc1ccc(/C=C/C(=O)N(/N=N/c2cc(C(F)(F)F)ccc2Cl)c2cc(C(F)(F)F)ccc2Cl)c(OC)c1 |  | Activity [1]: inactive |
| 186 µM (≈ 50 µg/mL) | Fc1ccc(/N=N/Nc2ccc(F)c(F)c2)cc1F |  | Activity [1]: inactive |
| 74.6 µM (≈ 25 µg/mL) | Clc1ccc(/N=N/Nc2ccc(Cl)c(Cl)c2)cc1Cl |  |  |
| 43.5 µM (≈ 12.5 µg/mL) | O=[N+]([O-])c1ccc(N=NNc2ccc([N+](=O)[O-])cc2)cc1 |  |  |
|  | O=[N+]([O-])c1ccc(/N=N/Nc2ccc([N+](=O)[O-])cc2C(F)(F)F)c(C(F)(F)F)c1 |  | Stability [3]: Stable; solubility [5]: Insoluble |
| 62.2 µM (≈ 25 µg/mL) | FC(F)(F)c1cc(Cl)ccc1/N=N/Nc1ccc(Cl)cc1C(F)(F)F |  | Activity [1]: inactive |
| 28.1 µM (≈ 16.6 µg/mL) | COc1ccc(/C=C/C(=O)N(/N=N/c2cc(C(F)(F)F)ccc2Cl)c2cc(C(F)(F)F)ccc2Cl)cc1OC |  | Activity [1]: inactive |
|  | O=C(c1cccc(C(F)(F)F)c1)N(/N=N/c1ccc([N+](=O)[O-])cc1C(F)(F)F)c1ccc([N+](=O)[O-])cc1C(F)(F)F | 6.12 |  |
|  | O=C(CCl)N(/N=N/c1ccc([N+](=O)[O-])cc1Cl)c1ccc([N+](=O)[O-])cc1Cl | 6.26 |  |
|  | O=[N+]([O-])c1ccc(/N=N/Nc2ccc([N+](=O)[O-])cc2F)c(F)c1 |  | solubility [5]: Insoluble |
|  | COC(=O)N(/N=N/c1ccc([N+](=O)[O-])cc1Cl)c1ccc([N+](=O)[O-])cc1Cl | 6.01 |  |
|  | CC(=O)OCC(=O)N(/N=N/c1ccc([N+](=O)[O-])cc1Cl)c1ccc([N+](=O)[O-])cc1Cl | 6.46 |  |
|  | O=C(c1ccccc1F)N(/N=N/c1ccc([N+](=O)[O-])cc1C(F)(F)F)c1ccc([N+](=O)[O-])cc1C(F)(F)F | 6.10 |  |
|  | CC(=O)OCC(=O)N(/N=N/c1ccc([N+](=O)[O-])cc1Br)c1ccc([N+](=O)[O-])cc1Br | 6.31 |  |
| 52.1 µM (≈ 25 µg/mL) | CC(=O)Oc1ccc(/C=C/C(=O)N(/N=N/c2cccc(F)c2)c2cccc(F)c2)cc1OC(C)=O |  | Activity [1]: inactive |
| 41.3 µM (≈ 16.7 µg/mL) | Clc1cc(Cl)c(/N=N/Nc2cc(Cl)c(Cl)cc2Cl)cc1Cl |  | Activity [1]: inactive |
|  | CCOC(=O)CC(=O)N(/N=N/c1ccc([N+](=O)[O-])cc1C(F)(F)F)c1ccc([N+](=O)[O-])cc1C(F)(F)F | 6.52 |  |
